Reference: ChEMBL document CHEMBL1773031, “Maklamicin, an antibacterial polyketide from an endophytic Micromonospora sp” (J Nat Prod, 2011)
Converted amounts (≈) assume the structure as drawn.

Columns and labels:
Bacillus subtilis = assay: Antimicrobial activity against Bacillus subtilis PCI219 after 20 hrs by microplate reader assay; type: functional; conditions: PCI219, 20 h
Summary of the method: (§1)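 Grown in Mueller Hinton broth on a reciprocal shaker for 20 h at 30 °C, then pelleted and resuspended in saline at 1 × 10^5 cells/mL. The suspension was mixed into fresh broth in 96-well plates with test sample in DMSO. Plates were incubated for 20 h at 30 °C, and growth was read as absorbance at 650 nm.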

Staphylococcus aureus = assay: Antimicrobial activity against Staphylococcus aureus IFO 12732 after 20 hrs by microplate reader assay; type: functional; conditions: IFO 12732, 20 h; summary of the method: as §1
Bacillus cereus = assay: Antimicrobial activity against Bacillus cereus NBRC 15305 after 20 hrs by microplate reader assay; type: functional; conditions: NBRC 15305, 20 h; summary of the method: as §1
Micrococcus luteus = assay: Antimicrobial activity against Micrococcus luteus ATCC 9343 after 20 hrs by microplate reader assay; type: functional; conditions: ATCC 9343, 20 h; summary of the method: as §1
Escherichia coli = assay: Antimicrobial activity against Escherichia coli NIH-JC2 after 20 hrs by microplate reader assay; type: functional; conditions: NIH-JC2, 20 h
Summary of the method: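 The E. coli preculture was grown in Mueller Hinton broth, shaken for 20 h at 30 °C, centrifuged and suspended in saline at 1 × 10^5 cells/mL. The suspension was combined in broth with sample dissolved in DMSO. Incubation was 20 h at 37 °C, with absorbance at 650 nm read on a microplate reader.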

Enterococcus faecalis = assay: Antimicrobial activity against Enterococcus faecalis NBRC 100480 after 20 hrs by microplate reader assay; type: functional; conditions: NBRC 100480, 20 h; summary of the method: as §1
MCF7 = assay: Cytotoxicity against human MCF7 cells after 48 hrs by MTT assay; type: functional, cell-based; conditions: MCF7, 48 h
Candida albicans = assay: Antimicrobial activity against Candida albicans IFO 1594 after 20 hrs by microplate reader assay; type: functional; conditions: IFO 1594, 20 h
Summary of the method: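 Yeast Nitrogen Base supplemented with 2% glucose was the medium. Cells were shaken for 20 h at 30 °C, pelleted and resuspended in saline at 1 × 10^5 cells/mL. They were mixed in medium with DMSO sample solution in 96-well plates and incubated for 20 h at 30 °C. Growth was measured as absorbance at 650 nm.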

HeLa = assay: Cytotoxicity against human HeLa cells after 48 hrs by MTT assay; type: functional, cell-based

| MIC (Bacillus subtilis) [µg/mL] | MIC (Staphylococcus aureus) [µg/mL] | MIC (Bacillus cereus) [µg/mL] | MIC (Micrococcus luteus) [µg/mL] | MIC (Escherichia coli) [µg/mL] | MIC (Enterococcus faecalis) [µg/mL] | MIC (Candida albicans) [µg/mL] | SMILES | IC50 (MCF7) [µM] | IC50 (HeLa) [µM] |
| --- | --- | --- | --- | --- | --- | --- | --- | --- | --- |
| 0.05 | 0.05 | 1.5 | 0.1 | 0.8 | 0.2 | – | CN(C)[C@@H]1C(O)=C(C(N)=O)C(=O)[C@@]2(O)C(O)=C3C(=O)c4c(O)cccc4[C@@](C)(O)[C@H]3C[C@@H]12.Cl [TETRACYCLINE HYDROCHLORIDE] | – | – |
| 1.7 (≈ 3.24 µM) | 13 (≈ 24.8 µM) | 6.5 (≈ 12.4 µM) | 0.2 (≈ 0.381 µM) | > 50 | 13 (≈ 24.8 µM) | 50 (≈ 95.3 µM) | C[C@H]1CC[C@@H]2[C@H](C=C[C@H]3[C@H](C)/C=C/C[C@]4(C)C=C(CO)[C@H](C[C@@H](C)O)C[C@]45OC(=O)C(=C5O)C(=O)[C@@]23C)C1 [MAKLAMICIN] | 34 | 17 |
